Data taken from ChEMBL document CHEMBL4813918, “From off-to on-target: New BRAF-inhibitor-template-derived compounds selectively targeting mitogen activated protein kinase kinase 4 (MKK4)” (Eur J Med Chem, 2021).

Columns and labels:
[1] = target: Mitogen-activated protein kinase kinase kinase kinase 5 (Homo sapiens) (UniProt Q9Y4K4); assay: Binding affinity to wild type partial length human MAP4K5 (M1 to P297) expressed in Bacterial expression system assessed as residual activity at 100 nM measured by Kinomescan assay relative to control
[2] = target: T1, Dual specificity mitogen-activated protein kinase kinase 7 (Homo sapiens) (UniProt O14733); assay: Binding affinity to wild type full length human MKK7 (M1 to R419 residues) expressed in mammalian expression system assessed as residual activity at 100 nM measured by Kinomescan assay
T1 sequence (whole entry): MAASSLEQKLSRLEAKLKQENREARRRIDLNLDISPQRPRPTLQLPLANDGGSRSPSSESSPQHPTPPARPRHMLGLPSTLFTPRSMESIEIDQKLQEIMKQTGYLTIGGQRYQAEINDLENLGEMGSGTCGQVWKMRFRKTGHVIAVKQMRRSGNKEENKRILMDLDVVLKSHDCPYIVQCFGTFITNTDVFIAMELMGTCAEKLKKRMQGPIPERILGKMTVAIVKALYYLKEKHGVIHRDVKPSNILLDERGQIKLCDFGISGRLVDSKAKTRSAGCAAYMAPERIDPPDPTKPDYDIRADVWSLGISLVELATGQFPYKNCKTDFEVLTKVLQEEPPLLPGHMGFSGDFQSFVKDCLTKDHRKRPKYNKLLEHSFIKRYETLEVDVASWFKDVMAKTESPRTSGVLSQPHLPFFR

[3] = target: Mitogen-activated protein kinase kinase kinase 20 (Homo sapiens) (UniProt Q9NYL2); assay: Binding affinity to wild type partial length human ZAK (M1 to L331) expressed in bacterial expression system assessed as residual activity at 100 nM measured by Kinomescan assay
[4] = target: T2, Dual specificity mitogen-activated protein kinase kinase 4 (Mus musculus, UniProt P47809); assay: Binding affinity to GST tagged mouse MKK4 expressed in Escherichia coli expression system measured by Kinomescan assay
T2 sequence (P47809 whole entry): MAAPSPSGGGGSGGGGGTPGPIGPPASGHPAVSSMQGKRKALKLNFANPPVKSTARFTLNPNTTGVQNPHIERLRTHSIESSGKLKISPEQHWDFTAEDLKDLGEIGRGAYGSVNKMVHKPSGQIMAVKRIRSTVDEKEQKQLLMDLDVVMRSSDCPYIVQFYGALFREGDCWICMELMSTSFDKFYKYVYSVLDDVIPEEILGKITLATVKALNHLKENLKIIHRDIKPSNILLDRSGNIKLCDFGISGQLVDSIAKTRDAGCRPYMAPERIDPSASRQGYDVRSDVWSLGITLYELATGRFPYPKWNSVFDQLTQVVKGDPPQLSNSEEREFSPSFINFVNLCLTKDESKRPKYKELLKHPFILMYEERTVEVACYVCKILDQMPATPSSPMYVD
How it was run: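 Competition binding: compound competes with an immobilized multikinase inhibitor for the site on DNA-tagged MKK4. Bound kinase is quantified by qPCR. Kd values are determined in duplicate.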

Chain of Mitogen-activated protein kinase kinase kinase kinase 5 (Homo sapiens) (Q9Y4K4 whole entry, looked up, the tested form may be a part): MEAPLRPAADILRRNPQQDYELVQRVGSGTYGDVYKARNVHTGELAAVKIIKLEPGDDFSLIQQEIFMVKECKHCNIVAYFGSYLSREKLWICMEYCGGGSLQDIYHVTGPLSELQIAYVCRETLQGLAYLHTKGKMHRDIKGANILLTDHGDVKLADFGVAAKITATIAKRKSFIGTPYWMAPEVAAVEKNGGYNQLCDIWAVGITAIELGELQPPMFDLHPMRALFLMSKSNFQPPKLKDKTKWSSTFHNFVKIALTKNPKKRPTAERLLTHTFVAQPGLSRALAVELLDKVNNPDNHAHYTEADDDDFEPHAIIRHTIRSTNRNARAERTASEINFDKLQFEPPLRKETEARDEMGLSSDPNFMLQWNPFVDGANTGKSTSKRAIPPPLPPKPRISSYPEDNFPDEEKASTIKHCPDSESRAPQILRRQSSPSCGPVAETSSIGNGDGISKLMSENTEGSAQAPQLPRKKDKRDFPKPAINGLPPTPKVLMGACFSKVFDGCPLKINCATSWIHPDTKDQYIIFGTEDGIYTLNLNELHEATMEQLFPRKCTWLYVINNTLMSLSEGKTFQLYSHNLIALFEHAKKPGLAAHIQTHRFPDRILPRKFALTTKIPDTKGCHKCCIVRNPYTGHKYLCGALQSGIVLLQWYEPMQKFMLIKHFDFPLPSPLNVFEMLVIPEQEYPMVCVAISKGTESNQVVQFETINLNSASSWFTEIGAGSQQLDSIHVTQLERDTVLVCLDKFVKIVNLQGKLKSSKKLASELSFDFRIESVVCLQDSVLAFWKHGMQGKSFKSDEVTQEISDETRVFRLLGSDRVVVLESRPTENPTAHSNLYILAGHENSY
Chain of Mitogen-activated protein kinase kinase kinase 20 (Homo sapiens) (Q9NYL2 2-800 limits assumed): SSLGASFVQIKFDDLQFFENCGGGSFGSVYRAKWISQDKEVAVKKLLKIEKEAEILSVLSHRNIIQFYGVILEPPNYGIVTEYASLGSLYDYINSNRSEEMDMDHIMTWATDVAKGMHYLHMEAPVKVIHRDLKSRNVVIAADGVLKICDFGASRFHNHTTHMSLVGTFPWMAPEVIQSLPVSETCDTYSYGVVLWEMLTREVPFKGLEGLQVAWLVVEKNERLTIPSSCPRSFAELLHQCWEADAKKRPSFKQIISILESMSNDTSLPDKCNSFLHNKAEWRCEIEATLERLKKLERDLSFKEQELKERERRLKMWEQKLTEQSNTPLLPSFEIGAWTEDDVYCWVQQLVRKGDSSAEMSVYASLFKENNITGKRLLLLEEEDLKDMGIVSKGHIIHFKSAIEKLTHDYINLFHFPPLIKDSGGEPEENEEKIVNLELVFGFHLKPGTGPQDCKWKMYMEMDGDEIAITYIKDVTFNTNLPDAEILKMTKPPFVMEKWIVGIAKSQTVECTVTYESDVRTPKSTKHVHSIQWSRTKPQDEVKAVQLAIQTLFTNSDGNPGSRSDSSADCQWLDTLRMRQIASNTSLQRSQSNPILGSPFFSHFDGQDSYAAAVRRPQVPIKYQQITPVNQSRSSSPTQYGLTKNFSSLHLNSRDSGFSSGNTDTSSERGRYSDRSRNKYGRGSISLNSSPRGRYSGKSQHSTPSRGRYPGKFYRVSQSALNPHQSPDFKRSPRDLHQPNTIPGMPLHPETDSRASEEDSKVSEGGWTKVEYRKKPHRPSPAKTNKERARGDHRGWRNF

Activity [1]	Activity [2]	Activity [3]	Kd [4]	Compound
82%	86%	80%	1.1 nM	O=C(c1cccc(NS(=O)(=O)Cc2ccccc2)c1F)c1c[nH]c2ncc(-c3cnc(C4CC4)nc3)cc12
45%	90%	0.8%	–	CCCS(=O)(=O)Nc1ccc(F)c(C(=O)c2c[nH]c3ncc(-c4cccc(F)c4)cc23)c1F
29%	100%	0.5%	–	CCCS(=O)(=O)Nc1ccc(F)c(C(=O)c2c[nH]c3ncc(-c4ccccc4)cc23)c1F
94%	100%	30%	–	O=C(c1c(F)ccc(NS(=O)(=O)Cc2ccccc2)c1F)c1c[nH]c2ncc(-c3ccc(Cl)cc3)cc12
100%	100%	14%	–	CCCS(=O)(=O)Nc1ccc(F)c(C(=O)c2c[nH]c3ncc(-c4ccc(F)cc4C)cc23)c1F
79%	100%	87%	–	COc1ccc(-c2cnc3[nH]cc(C(=O)c4cccc(NS(=O)(=O)Cc5ccccc5)c4F)c3c2)c(Cl)c1
54%	100%	3.5%	–	O=C(c1c(F)ccc(NS(=O)(=O)CCC(F)(F)F)c1F)c1c[nH]c2ncc(-c3ccc(Cl)cc3)cc12
76%	90%	0.45%	–	CCCS(=O)(=O)Nc1ccc(F)c(C(=O)c2c[nH]c3ncc(-c4ccc5c(c4)OCO5)cc23)c1F
67%	100%	6.9%	–	CCCS(=O)(=O)Nc1ccc(F)c(C(=O)c2c[nH]c3ncc(-c4ccccc4C)cc23)c1F
91%	94%	78%	–	CCCC(=O)Nc1ccc(F)c(C(=O)c2c[nH]c3ncc(-c4ccc(Cl)cc4)cc23)c1F
82%	89%	8.3%	–	CCS(=O)(=O)Nc1ccc(F)c(C(=O)c2c[nH]c3ncc(-c4ccc(Cl)cc4)cc23)c1F
100%	97%	53%	–	O=C(c1c(F)ccc(NS(=O)(=O)CCc2ccccc2)c1F)c1c[nH]c2ncc(-c3ccc(Cl)cc3)cc12
79%	100%	7.6%	–	CCCS(=O)(=O)Nc1ccc(F)c(C(=O)c2c[nH]c3ncc(-c4ccccc4Cl)cc23)c1F
99%	81%	73%	–	CCCCCCS(=O)(=O)Nc1ccc(F)c(C(=O)c2c[nH]c3ncc(-c4ccc(Cl)cc4)cc23)c1F
80%	81%	3.5%	–	CCCS(=O)(=O)Nc1ccc(F)c(C(=O)c2c[nH]c3ncc(-c4cncnc4)cc23)c1F
89%	100%	1.4%	–	C#Cc1cnc2[nH]cc(C(=O)c3c(F)ccc(NS(=O)(=O)CCC)c3F)c2c1
78%	81%	27%	–	CS(=O)(=O)Nc1cccc(C(=O)c2c[nH]c3ncc(-c4ccc(Cl)cc4)cc23)c1F
48%	100%	5.3%	8.2 nM	CCCS(=O)(=O)Nc1ccc(F)c(C(=O)c2c[nH]c3ncc(-c4ccc(Cl)cc4)cc23)c1F [VEMURAFENIB]
14%	84%	18%	–	CCCS(=O)(=O)Nc1ccc(F)c(C(=O)c2c[nH]c3ncc(-c4ccc(OC)c(OC)c4)cc23)c1F
84%	100%	2.2%	–	CCCS(=O)(=O)Nc1ccc(F)c(C(=O)c2c[nH]c3ncc(-c4ccc5c(c4)OCCO5)cc23)c1F

Activity [1]	Activity [2]	Activity [3]	Kd [4]	Compound
18%	100%	23%	–	CCCS(=O)(=O)Nc1ccc(F)c(C(=O)c2c[nH]c3ncc(-c4cccc(OC)c4)cc23)c1F
28%	89%	0.85%	–	CCCS(=O)(=O)Nc1ccc(F)c(C(=O)c2c[nH]c3ncc(-c4ccc(C)cc4)cc23)c1F
86%	70%	38%	0.85 nM	COc1ncc(-c2cnc3[nH]cc(C(=O)c4cccc(NS(=O)(=O)Cc5ccccc5)c4F)c3c2)cn1
86%	84%	8.9%	–	CCCS(=O)(=O)Nc1ccc(F)c(C(=O)c2c[nH]c3ncc(-c4cnc(OC)nc4)cc23)c1F
75%	83%	11%	–	CCCS(=O)(=O)Nc1ccc(F)c(C(=O)c2c[nH]c3ncc(-c4cnccn4)cc23)c1F
66%	100%	80%	–	O=C(c1cccc(NS(=O)(=O)Cc2ccccc2)c1F)c1c[nH]c2ncc(-c3cc4c(cc3Cl)OCO4)cc12
20%	85%	1.7%	–	O=C(c1cccc(NS(=O)(=O)Cc2ccccc2)c1F)c1c[nH]c2ncc(-c3cccnc3)cc12
92%	90%	39%	–	CCCS(=O)(=O)Nc1ccc(F)c(C(=O)c2c[nH]c3ncc(-c4ncccn4)cc23)c1F
99%	100%	26%	–	CCCS(=O)(=O)Nc1ccc(F)c(C(=O)c2c[nH]c3ncc(-c4cc5c(cc4Cl)OCO5)cc23)c1F
98%	97%	20%	–	CCCS(=O)(=O)Nc1ccc(F)c(C(=O)c2c[nH]c3ncc(-c4cc5c(cc4Cl)OCCO5)cc23)c1F
48%	98%	2.9%	–	CCCS(=O)(=O)Nc1ccc(F)c(C(=O)c2c[nH]c3ncc(-c4cccs4)cc23)c1F
67%	100%	0.9%	–	CCCS(=O)(=O)Nc1ccc(F)c(C(=O)c2c[nH]c3ncc(-c4ccc(F)cc4)cc23)c1F
100%	75%	58%	–	COCCS(=O)(=O)Nc1ccc(F)c(C(=O)c2c[nH]c3ncc(-c4ccc(Cl)cc4)cc23)c1F
79%	100%	68%	–	CCCS(=O)(=O)Nc1cccc(C(=O)c2c[nH]c3ncc(-c4ccc(Cl)cc4)cc23)c1Cl
72%	97%	66%	–	O=C(c1cccc(NS(=O)(=O)Cc2ccccc2)c1F)c1c[nH]c2ncc(-c3ccc(Cl)cc3)cc12
28%	97%	0.7%	–	CCCS(=O)(=O)Nc1ccc(F)c(C(=O)c2c[nH]c3ncc(-c4cccc(C)c4)cc23)c1F
84%	87%	1.6%	–	CCCS(=O)(=O)Nc1ccc(F)c(C(=O)c2c[nH]c3ncc(-c4ccc(OC)cc4OC)cc23)c1F
95%	100%	81%	–	Cc1nc(NC(C)CO)c2c(n1)[nH]c1ccc(O)cc12 (stereo unspecified)
98%	100%	94%	3.5 nM	O=C(c1cccc(NS(=O)(=O)Cc2ccccc2)c1F)c1c[nH]c2ncc(-c3cc4c(cc3Cl)OCCO4)cc12
